Assay results as given in ChEMBL document CHEMBL4251667, “Ribemansides A and B, TRPC6 Inhibitors from Ribes manshuricum That Suppress TGF-β1-Induced Fibrogenesis in HK-2 Cells” (J Nat Prod, 2018).
One block for each molecule: values may come before it. Activity calls are given as the source filed them. No cut-off for these calls is given here.

Legend:
[1] = target: T1, Short transient receptor potential channel 6 (Mus musculus, UniProt Q61143); assay: Inhibition of mouse TRPC6 expressed in HEK293 cells assessed as reduction in M085-induced intracellular calcium flux pretreated for 5 mins followed by M085 addition measured after 300 secs by Fluo-8AM dye based FLIPR assay; type: cell-based
T1 sequence (Q61143 whole entry): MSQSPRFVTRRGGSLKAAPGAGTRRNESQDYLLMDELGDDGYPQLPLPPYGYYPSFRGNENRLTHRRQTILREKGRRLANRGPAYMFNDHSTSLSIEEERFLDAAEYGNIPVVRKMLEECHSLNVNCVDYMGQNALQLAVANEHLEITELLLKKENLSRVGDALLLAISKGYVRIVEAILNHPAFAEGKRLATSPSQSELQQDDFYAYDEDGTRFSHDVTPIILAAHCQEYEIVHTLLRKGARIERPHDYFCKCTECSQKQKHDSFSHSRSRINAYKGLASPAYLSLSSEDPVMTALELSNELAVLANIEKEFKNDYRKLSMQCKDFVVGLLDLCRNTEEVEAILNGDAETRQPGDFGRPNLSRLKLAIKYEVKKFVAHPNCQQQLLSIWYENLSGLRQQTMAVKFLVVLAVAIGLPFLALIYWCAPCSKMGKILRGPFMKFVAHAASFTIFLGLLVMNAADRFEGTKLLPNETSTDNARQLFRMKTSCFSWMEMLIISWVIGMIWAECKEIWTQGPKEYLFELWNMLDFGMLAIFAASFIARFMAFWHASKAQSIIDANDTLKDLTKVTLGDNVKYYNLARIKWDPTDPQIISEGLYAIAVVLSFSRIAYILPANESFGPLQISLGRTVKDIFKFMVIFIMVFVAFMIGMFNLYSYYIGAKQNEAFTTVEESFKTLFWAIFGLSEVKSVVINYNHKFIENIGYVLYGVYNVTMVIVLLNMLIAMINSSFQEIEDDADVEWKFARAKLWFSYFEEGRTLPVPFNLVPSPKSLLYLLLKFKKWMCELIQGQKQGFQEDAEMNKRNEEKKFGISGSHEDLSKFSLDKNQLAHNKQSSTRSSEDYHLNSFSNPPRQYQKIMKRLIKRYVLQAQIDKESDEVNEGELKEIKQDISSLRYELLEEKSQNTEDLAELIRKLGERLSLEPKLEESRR
Summary of the method: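 HEK-293 cells stably expressing mouse TRPC6, on poly-D-lysine plates (~20 000 cells/well), cultured 6 h. Loaded with 4 μM Fluo-8/AM for 45 min, washed. FLIPR read: baseline 30 s, then compound or vehicle 5 min, then M085 (1 μM). Signal expressed as F/F0; AUC over 300 s after M085 used for concentration–response. Twice, each in triplicate.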

HK-2 [2] = assay: Inhibition of TGFbeta1-induced epithelial-mesenchymal transition in human HK2 cells assessed as reversal of spindle-like morphology at 30 uM measured after 36 hrs; type: functional, cell-based
Summary of the method: (§1)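 HK-2 cells kept in RPMI 1640 with 2 mg/mL NaHCO3, 10% FBS and 10 mM HEPES, then seeded at 6000 (96-well) or 40 000 (12-well) cells/well. Treated in serum-free medium with TGF-β1 (5 ng/mL), with or without test agent, for 36 h. Morphology scored as cell length/width ratio (n = 40). Run twice, each in duplicate.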

HK-2 [3] = assay: Inhibition of TGFbeta1-induced epithelial-mesenchymal transition in human HK2 cells assessed as reduction in alpha-SMA expression at 30 uM measured after 36 hrs by Western blot analysis; type: functional, cell-based
HK-2 [4] = assay: Inhibition of TGFbeta1-induced epithelial-mesenchymal transition in human HK2 cells assessed as reduction in fibronectin release at 30 uM measured after 36 hrs by ELISA; type: functional, cell-based
HK-2 [5] = assay: Effect on basal alpha-SMA expression in human HK2 cells at 1 uM after 36 hrs by Western blot analysis; type: ADME, cell-based; conditions: hk-2, 36 h
HK-2 [6] = assay: Inhibition of TGFbeta1-induced epithelial-mesenchymal transition in human HK2 cells assessed as reversal of spindle-like morphology measured after 36 hrs; type: functional, cell-based; summary of the method: as §1
HK-2 [7] = assay: Inhibition of TGFbeta1-induced epithelial-mesenchymal transition in human HK2 cells assessed as reduction in fibronectin release measured after 36 hrs by ELISA; type: functional, cell-based
HK-2 [8] = assay: Inhibition of TGFbeta1-induced epithelial-mesenchymal transition in human HK2 cells assessed as reduction in alpha-SMA expression measured after 36 hrs by Western blot analysis; type: functional, cell-based
HK-2 [9] = assay: Effect on morphological changes in human HK2 cells at 1 uM measured after 36 hrs; type: ADME, cell-based; conditions: hk-2, 36 h

- IC50 [1]: 25.6 µM
SMILES: COc1cc(C(=O)OC[C@H]2O[C@@H](OC/C(C#N)=C/CO)[C@H](O)[C@@H](O)[C@@H]2O)ccc1O
- inhibition (HK-2 [2]): Active
- inhibition (HK-2 [3]): Active
- inhibition (HK-2 [4]): Active

SMILES: Cl.Cl.N#Cc1ccc(O[C@@H]2c3ccccc3C[C@H]2N2CCC[C@@H](N)C2)c(Cl)c1
- Activity (HK-2 [5]): Non-Toxic
- inhibition (HK-2 [6]): Dose-dependent effect
- inhibition (HK-2 [7]): Dose-dependent effect
- inhibition (HK-2 [8]): Dose-dependent effect
- Activity (HK-2 [9]): Non-Toxic

- IC50 [1]: 24.5 µM
SMILES: N#C/C(=C\CO)CO[C@@H]1O[C@H](COC(=O)c2ccc(O)cc2)[C@@H](O)[C@H](O)[C@H]1O
- inhibition (HK-2 [2]): Active
- inhibition (HK-2 [3]): Active
- inhibition (HK-2 [4]): Active
